From ChEMBL document CHEMBL2311260, “Dual action spirobicycloimidazolidine-2,4-diones: antidiabetic agents and inhibitors of aldose reductase-an enzyme involved in diabetic complications” (Bioorg Med Chem Lett, 2013)

What was measured:
[1] = species: Rattus norvegicus; experiment: Antidiabetic activity in albino rat diabetic model assessed as plasma glucose level measured after 1 hr (reference value: 274 +/- 4.73 mg/dl); type: functional
[2] = species: Rattus norvegicus; experiment: Antidiabetic activity in albino rat diabetic model assessed as plasma glucose level measured after 2 hrs (reference value: 251 +/- 2.91 mg/dl); type: functional
[3] = species: Rattus norvegicus; experiment: Antidiabetic activity in albino rat diabetic model assessed as plasma glucose level measured after 3 hrs (reference value: 263 +/- 10.67 mg/dl); type: functional
[4] = Inhibition of calf ALR2; design: species or system Bos taurus
How it was run: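 Partially purified ALR2 extracted from calf eye. D,L-glyceraldehyde was the substrate with NADPH as cofactor, and sulindac served as reference. IC50 values are given ± SEM from n = 3. Kinetics were also run with inhibitor at 20 µM, varying substrate or NADPH for Km and inhibition type.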

[5] = species: Rattus norvegicus; experiment: Antidiabetic activity in albino rat diabetic model assessed as plasma glucose level measured after 6 hrs (reference value: 285 +/- 8.66 mg/dl); type: functional
[6] = species: Rattus norvegicus; experiment: Antidiabetic activity in albino rat diabetic model assessed as plasma glucose level measured after 5 hrs (reference value: 275 +/- 3.53 mg/dl); type: functional
[7] = species: Rattus norvegicus; experiment: Antidiabetic activity in albino rat diabetic model assessed as plasma glucose level measured after 7 hrs (reference value: 280 +/- 6.51 mg/dl); type: functional
[8] = species: Rattus norvegicus; experiment: Antidiabetic activity in albino rat diabetic model assessed as plasma glucose level measured after 4 hrs (reference value: 291 +/- 6.40 mg/dl); type: functional
[9] = Inhibition of calf ALR1; design: species or system Bos taurus
How it was run: (§1)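 ALR1 (aldehyde reductase) partially purified from calf kidney. Values are IC50 ± SEM in µM, or percent inhibition at 0.6 mM. Valproic acid served as positive control to validate the assay.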

[10] = species: Bos taurus; experiment: Inhibition of calf ALR1 at 0.6 mM; how it was run: as §1

IC50 [4] [µM] | IC50 [9] [µM] | inhibition [10] [%] | SMILES | Activity [1] [mg/dL] | Activity [2] [mg/dL] | Activity [3] [mg/dL] | Activity [5] [mg/dL] | Activity [6] [mg/dL] | Activity [7] [mg/dL] | Activity [8] [mg/dL]
1.8 | 117 |  | Cc1ccc(S(=O)(=O)N2C(=O)NC3(CC4CCC3C4)C2=O)cc1 (stereo unspecified) | 506 | 421 | 305 | 128 | 163 | 114 | 225
4.4 | 40.2 |  | COc1ccc(S(=O)(=O)N2C(=O)NC3(CC4CCC3C4)C2=O)cc1 (stereo unspecified) | 413 | 353 | 544 | 600 | 565 | 620 | 570
4.5 |  | 41.6 | O=C1c2ccccc2C(=O)c2cc(S(=O)(=O)N3C(=O)NC4(CC5CCC4C5)C3=O)ccc21 (stereo unspecified) | 460 | 399 | 338 | 99 | 187 | 86 | 281
13.1 | 44.8 |  | O=C1NC2(CC3CCC2C3)C(=O)N1S(=O)(=O)c1ccc([N+](=O)[O-])cc1 (stereo unspecified) | 399 | 429 | 482 | 502 | 349 | 542 | 421
15.4 |  | 43.2 | O=C1NC2(CC3CCC2C3)C(=O)N1S(=O)(=O)c1ccc(Br)cc1 (stereo unspecified) | 289 | 273 | 357 | 337 | 352 | 245 | 353
5.59 | 61.1 |  | O=C1NC2(CC3CCC2C3)C(=O)N1S(=O)(=O)c1ccc(Cl)cc1 (stereo unspecified) | 392 | 287 | 283 | 143 | 215 | 128 | 280
 |  |  | COc1ccc(Cl)cc1C(=O)NCCc1ccc(S(=O)(=O)NC(=O)NC2CCCCC2)cc1 [GLYBURIDE] | 350 | 289 | 250 | 170 | 220 | 150 | 239
3.8 |  | 36.8 | O=C1NC2(CC3CCC2C3)C(=O)N1S(=O)(=O)c1ccc2ccccc2c1 (stereo unspecified) | 210 | 389 | 393 | 414 | 401 | 430 | 471

SMILES | IC50 [4] [µM] | IC50 [9] [µM] | inhibition [10] [%] | Activity [1] [mg/dL] | Activity [2] [mg/dL] | Activity [3] [mg/dL] | Activity [5] [mg/dL] | Activity [6] [mg/dL] | Activity [7] [mg/dL] | Activity [8] [mg/dL]
CC1=C(CC(=O)O)c2cc(F)ccc2/C1=C\c1ccc([S+](C)[O-])cc1 (stereo unspecified) [SULINDAC] | 0.293 |  |  |  |  |  |  |  |  | 
